Experimental data taken from ChEMBL document CHEMBL1150647, “New diarylheptanoids from the stems of Carpinus cordata” (J Nat Prod, 2002).
≈ marks a conversion by molar mass, not a printed value.

Test system: Radical scavenging activity
Assay: Antioxidant activity assessed as DPPH free radical scavenging activity after 30 mins
Type: functional
Method in brief: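 Test samples in EtOH mixed with 100 µM ethanolic DPPH and incubated at 37 °C for 30 min. Absorbance was read at 515 nm. Percent inhibition was calculated against an ethanol-treated control. IC50 is the sample concentration that scavenges 50% of DPPH radicals.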

| IC50 | SMILES |
| --- | --- |
| 2.7 µg/mL (≈ 9.3 µM) | Oc1cc(O)c2c(c1)O[C@H](c1ccc(O)c(O)c1)[C@@H](O)C2 [CIANIDANOL] |
| > 100 µg/mL | O=C1C[C@@H](O)[C@@H](O)Cc2ccc(O)c(c2)-c2cc(ccc2O)C[C@H]1O [CARPINONTRIOLS A] |
| > 100 µg/mL | O=C1CC[C@H](O)Cc2ccc(O)c(c2)-c2cc(ccc2O)C[C@H]1O [CASUARINONDIOL] |
| 80.2 µg/mL (≈ 233 µM) | O=C1CCc2ccc(O)c(c2)-c2cc(ccc2O)C[C@H](O)[C@H](O)[C@H]1O [CARPINONTRIOL B] |
| 16.2 µg/mL (≈ 71 µM) | Oc1ccc(/C=C/c2cc(O)cc(O)c2)cc1 [RESVERATROL] |

Continued, molecule first:

| SMILES | IC50 |
| --- | --- |
| COC(=O)c1cc(O)c(O)c(O[C@@H]2O[C@H](COC(=O)c3cc(O)c(O)c(O)c3)[C@@H](O)[C@H](O)[C@H]2O)c1 | 4.9 µg/mL (≈ 9.83 µM) |
| O=C(O[C@@H]1Cc2c(O)cc(O)cc2O[C@@H]1c1cc(O)c(O)c(O)c1)c1cc(O)c(O)c(O)c1 [EPIGALOCATECHIN GALLATE] | 2.7 µg/mL (≈ 5.89 µM) |
| COC(=O)c1cc(O)c(O)c(O)c1 [GALLIC ACID METHYL ESTER] | 4.9 µg/mL (≈ 26.6 µM) |
| COC(=O)c1cc(O)c(O)c(O[C@@H]2O[C@H](CO)[C@@H](O)[C@H](O)[C@H]2O)c1 | 4.6 µg/mL (≈ 13.3 µM) |
| COC(=O)c1cc(O)c(O[C@@H]2O[C@H](CO)[C@@H](O)[C@H](O)[C@H]2O)c(O)c1 | > 100 µg/mL |
